Laboratory results published in ChEMBL document CHEMBL4602642, “Pyrola incarnata demonstrates neuroprotective effects against β-amyloid-induced memory impairment in mice” (Bioorg Med Chem Lett, 2020).
Activity calls are given as the source filed them. The rule behind the calls is not given here.

How the values were obtained:
[1] = Effect on locomotory activity in C57BL/6 mouse model of amyloid beta (25 to 35) peptide-induced memory impairment assessed as change in number of line crossing at 14 to 56 mg/kg, po administered via gavage measured for 5 mins by open field test; format: ADME, organism-based; settings: in vivo
Summary of the method: (§1)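 Open-field test after intracerebroventricular Aβ25–35 and dosing at 14, 28 or 56 mg/kg or vehicle. Line crossings and mean speed were counted during a 5-minute session. Results are mean ± SEM.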

[2] = Effect on locomotory activity in C57BL/6 mouse model of amyloid beta (25 to 35) peptide-induced memory impairment assessed as change in mean speed at 14 to 56 mg/kg, po administered via gavage measured for 5 mins by open field test; format: ADME, organism-based; settings: in vivo; summary of the method: as §1
[3] = tested on: Mus musculus; experiment: Cognitive enhancing effect in C57BL/6 mouse model of amyloid beta (25 to 35) peptide-induced memory impairment assessed as reduction in escape latency time to find removed platform position at 56 mg/kg, po administered via gavage and measured on 4th day by Barnes maze test; format: functional, organism-based
Summary of the method: (§2)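 Barnes maze in mice given intracerebroventricular Aβ25–35: latency to enter the escape box over the training days, plus latency and mistake counts in the probe trial, each compared with the vehicle-treated Aβ25–35 group. Results are mean ± SEM.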

[4] = tested on: Mus musculus; experiment: Cognitive enhancing effect in orally dosed C57BL/6 mouse model of amyloid beta (25 to 35) peptide-induced memory impairment assessed as reduction in escape latency time to find removed platform position measured on 4th day by Barnes maze test; format: functional, organism-based
Summary of the method: (§3)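 Mice given Aβ25–35 by intracerebroventricular injection were run in a Barnes maze. Latency to enter the escape box was recorded over the training sessions, and latency and mistake counts were scored in the probe trial. Results are mean ± SEM.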

[5] = tested on: Mus musculus; experiment: Cognitive enhancing effect in orally dosed C57BL/6 mouse model of amyloid beta (25 to 35) peptide-induced memory impairment assessed as reduction in mistake time to find removed platform position measured on 4th day by Barnes maze test; format: functional, organism-based; summary of the method: as §3
[6] = tested on: Mus musculus; experiment: Cognitive enhancing effect in C57BL/6 mouse model of amyloid beta (25 to 35) peptide-induced memory impairment assessed as reduction in mistake time to find removed platform position at 56 mg/kg, po administered via gavage and measured on 4th day by Barnes maze test; format: functional, organism-based; summary of the method: as §2
[7] = Effect on locomotory activity in C57BL/6 mouse model of amyloid beta (25 to 35) peptide-induced memory impairment assessed as change in mean speed of swimming at 14 to 56 mg/kg, po administered via gavage by Morris water maze test; format: ADME, organism-based; settings: in vivo
Summary of the method: (§4)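 Mice given intracerebroventricular Aβ25–35 received 14, 28 or 56 mg/kg, or an equal volume of vehicle. Morris water maze: swim speed taken on day 1, escape latency recorded in training sessions, probe trial on day 6 with the platform removed (time to target and platform crossings scored). n = 9 per group, mean ± SEM.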

[8] = tested on: Mus musculus; experiment: Cognitive enhancing effect in C57BL/6 mouse model of amyloid beta (25 to 35) peptide-induced memory impairment assessed as reduction in escape latency time to find removed platform position at 14 mg/kg, po administered via gavage and measured on 5th day by Morris water maze test; format: functional, organism-based; summary of the method: as §4
[9] = tested on: Mus musculus; experiment: Cognitive enhancing effect in C57BL/6 mouse model of amyloid beta (25 to 35) peptide-induced memory impairment assessed as reduction in escape latency time to find removed platform position at 28 mg/kg, po administered via gavage and measured on 5th day by Morris water maze test; format: functional, organism-based; summary of the method: as §4
[10] = tested on: Mus musculus; experiment: Cognitive enhancing effect in C57BL/6 mouse model of amyloid beta (25 to 35) peptide-induced memory impairment assessed as reduction in escape latency time to find removed platform position at 56 mg/kg, po administered via gavage and measured on 5th day by Morris water maze test; format: functional, organism-based; settings: in the assay text read “6th day” for “5th day”; summary of the method: as §4
[11] = tested on: Mus musculus; experiment: Cognitive enhancing effect in C57BL/6 mouse model of amyloid beta (25 to 35) peptide-induced memory impairment assessed as reduction in escape latency time to find removed platform position at 14 to 56 mg/kg, po administered via gavage and measured on 6th day by Morris water maze test; format: functional, organism-based; summary of the method: as §4
[12] = tested on: Mus musculus; experiment: Cognitive enhancing effect in C57BL/6 mouse model of amyloid beta (25 to 35) peptide-induced memory impairment assessed as reduction in time to reach the target quadrants at 14 to 56 mg/kg, po administered via gavage and measured on 6th day by Morris water maze test; format: functional, organism-based; summary of the method: as §4
[13] = tested on: Mus musculus; experiment: Cognitive enhancing effect in orally dosed C57BL/6 mouse model of amyloid beta (25 to 35) peptide-induced memory impairment assessed as increase in crossing numbers of target quadrants administered via gavage and measured on 6th day by Morris water maze test; format: functional, organism-based; summary of the method: as §4
[14] = tested on: Mus musculus; experiment: Neuroprotective activity in amyloid beta (25 to 35) peptide-induced memory impairment C57BL/6 mouse model assessed as reduction in amyloid beta (25 to 35) peptide deposition at 14 to 56 mg/kg, po administered via gavage by DAPI staining based immunohistochemical analysis; format: functional, organism-based
Summary of the method: (§5)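 Hippocampal sections from Aβ25–35-injected mice after long-term dosing were immunostained for Aβ25–35 (red) and Iba-1 (green) with DAPI counterstain. Integral optical density was quantified and given as mean ± SEM.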

[15] = tested on: Mus musculus; experiment: Neuroprotective activity in orally dosed amyloid beta (25 to 35) peptide-induced memory impairment C57BL/6 mouse model assessed as reduction in amyloid beta (25 to 35) peptide deposition administered via gavage by DAPI staining based immunohistochemical analysis; format: functional, organism-based; summary of the method: as §5
[16] = tested on: Mus musculus; experiment: Neuroprotective activity in amyloid beta (25 to 35) peptide-induced memory impairment C57BL/6 mouse model assessed as increase in number of microglia expression at 14 to 56 mg/kg, po administered via gavage by DAPI staining based immunohistochemical analysis; format: functional, organism-based; summary of the method: as §5
[17] = tested on: Mus musculus; experiment: Neuroprotective activity in orally dosed amyloid beta (25 to 35) peptide-induced memory impairment C57BL/6 mouse model assessed as increase in Iba1 expression administered via gavage by DAPI staining based immunohistochemical analysis; format: functional, organism-based; summary of the method: as §5

SMILES: C[C@H]1[C@H](C)CC[C@]2(C(=O)O)CC[C@]3(C)C(=CC[C@@H]4[C@@]5(C)CC[C@H](O)C(C)(C)[C@@H]5CC[C@]43C)[C@H]12 [URSOLIC ACID]
- Activity [1]: Non-Toxic
- Activity [2]: Non-Toxic
- Activity [3]: Active
- Activity [4]: Dose-dependent effect
- Activity [5]: Dose-dependent effect
- Activity [6]: Active
- Activity [7]: Non-Toxic
- Activity [8]: Active
- Activity [9]: Active
- Activity [10]: Active
- Activity [11]: Active
- Activity [12]: Active
- Activity [13]: Dose-dependent effect
- Activity [14]: Active
- Activity [15]: Dose-dependent effect
- Activity [16]: Active
- Activity [17]: Dose-dependent effect
